Data set [1] in a line: folding enthalpy; higher = less favourable; fluorescence melt of hairpins on a sequencing array, two-state fit. Particulars: sodium 0.088 M. The method, boiled down: (§1)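 Two-state fits, bootstrapped, provided melting temperature and folding enthalpy from Cy3 fluorescence normalised to pre-quench Cy3 and to control constructs. Library hairpins with annealed Cy3 and quencher oligos were imaged on a sequenced MiSeq flow cell in 50 mM Na-HEPES pH 8.0, 25 mM NaCl, at 2.5 °C intervals up to 60 °C. Four replicates were combined with inverse-variance weighting. A 9.35 °C upward shift was applied to fitted temperatures to match UV melts.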

Data set [2] can be described thus: melting temperature; fluorescence melt of hairpins on a sequencing array, two-state fit, raised by 9.35 °C to match UV melts. Particulars: sodium 0.088 M. The essentials:
as §1

With GGGTCCGAAAGGAGCCC ((((((....))).))), the folding enthalpy in data set [1] is -15.6 kcal/mol. Further, the Tm in data set [2] was 68.5 °C.
With GGGTCCGAAAGGAGTCCC ((((((....)))..))), in data set [1], the folding enthalpy is -19.6 kcal/mol. Besides, the Tm in data set [2] was determined as 46.5 °C.
For GGGTCCTCGAAAGAGCCC (((..(((....)))))), the folding enthalpy in data set [1] was -15.3 kcal/mol. In addition, the Tm in data set [2] turned out to be 40 °C.
In the case of GGGTCGGGAAACCGGCTC (.(.(((....))).).), the folding enthalpy in data set [1] was -21.1 kcal/mol. In data set [2], the Tm was determined as 47.9 °C.
GGGTCGGGAAACCGGTCC ((..(((....)))..)): in data set [1], the folding enthalpy is -28.5 kcal/mol. Further, in data set [2], the Tm amounted to 47.2 °C.
On to GGGTCTCGAAAGAGCCCC (((.(((....))).))), for which, in data set [1], the folding enthalpy is -37.9 kcal/mol. The Tm in data set [2] turned out to be 57.4 °C.
For GGGTCTGGAAACAGACTC (.(((((....))))).), in data set [1], the folding enthalpy was -21.9 kcal/mol. The Tm in data set [2] was 52 °C.
On the same counts, the results for GGGTCTGGAAACGGACCC (((((.(....).))))) are -51.6 kcal/mol and 59.3 °C.
Consider GGGTGACGAAAGTCTCCC (((.(((....))).))), for which the folding enthalpy in data set [1] is -36.2 kcal/mol. For the same sequence, the Tm in data set [2] was 60.3 °C.
With GGGTGAGCGAAAGCTCCC (((..(((....)))))), the folding enthalpy in data set [1] is -12.6 kcal/mol. The Tm in data set [2] came to 49.1 °C.
For GGGTGCCGAAAGGCCCC (((.(((....)))))), the folding enthalpy in data set [1] was -21.8 kcal/mol. For the same sequence, the Tm in data set [2] worked out at 67.2 °C.
Take GGGTGCCGAAAGGCCCCC (((.(((....))).))): the folding enthalpy in data set [1] was -15.6 kcal/mol. In data set [2], the Tm is 66.8 °C.
For the sequence GGGTGCGAAAGCACTCCC ((((((....)))..))), the folding enthalpy in data set [1] was -10.4 kcal/mol. Also, the Tm in data set [2] was determined as 53.5 °C.
On to GGGTGCGAAAGCATGCCC ((((((....)))..))), for which the folding enthalpy in data set [1] is -15.7 kcal/mol. The Tm in data set [2] was 49.6 °C.
For the sequence GGGTGCGGAAACACACCC (((((.(....).))))), the folding enthalpy in data set [1] is -37.6 kcal/mol. Further, the Tm in data set [2] came to 54.8 °C.
Consider GGGTGCGGAAACGCACTC (.(((((....))))).), for which, in data set [1], the folding enthalpy was -12 kcal/mol. The Tm in data set [2] turned out to be 59.4 °C.
On the same counts, the results for GGGTGCGGAAACGCGTCC ((..(((....)))..)) are -19.7 kcal/mol and 50.9 °C.
For GGGTGGGCGAAAGCCCCC (((..(((....)))))) the same measures were -12 kcal/mol and 54.5 °C.
On the same counts, the results for GGGTGGGGAAACCCATCC ((.((((....)))).)) are -34.7 kcal/mol and 54.2 °C.
As to GGGTGTCCGAAAGGACCC (((..(((....)))))), the folding enthalpy in data set [1] is -14 kcal/mol. The Tm in data set [2] amounted to 55 °C.
On the same counts, the results for GGGTGTGGAAACACGCCC (((.(((....))).))) are -39.6 kcal/mol and 62.5 °C.
On the same counts, the results for GGGTGTGGAAACGCACCC (((((.(....).))))) are -45.2 kcal/mol and 60 °C.
With GGGTTAGGAAACTAATCC ((.((((....)))).)), the folding enthalpy in data set [1] was -35.1 kcal/mol. Further, in data set [2], the Tm was 42.7 °C.
For GGGTTCCCGAAAGGGCCC (((..(((....)))))), in data set [1], the folding enthalpy was -18.6 kcal/mol. In data set [2], the Tm turned out to be 47.7 °C.
Turning to GGGTTCCGAAAGGACCCC (((.(((....))).))), the folding enthalpy in data set [1] is -39.5 kcal/mol. In data set [2], the Tm turned out to be 58.1 °C.
With GGGTTCCGAAAGGAGCCC (((.(((....))).))), the folding enthalpy in data set [1] was -39.8 kcal/mol. In data set [2], the Tm worked out at 67.1 °C.
As for GGGTTCGAAAGAAACCCC ((((((....)))..))), the folding enthalpy in data set [1] was -18.5 kcal/mol. In addition, in data set [2], the Tm was found to be 52.5 °C.
Regarding GGGTTCGAAAGAAGTCCC ((((((....)))..))), in data set [1], the folding enthalpy is -20.2 kcal/mol. Moreover, the Tm in data set [2] was determined as 32.7 °C.
On to GGGTTCGAAAGAATACCC ((((((....)))..))), for which the folding enthalpy in data set [1] was -24.9 kcal/mol. Moreover, the Tm in data set [2] turned out to be 40.5 °C.
In the case of GGGTTCGAAAGAATCCC ((((((....))).))), the folding enthalpy in data set [1] is -29 kcal/mol. The Tm in data set [2] is 52 °C.
With GGGTTCGGAAACGAGCCC (((.(((....))).))), in data set [1], the folding enthalpy is -57.9 kcal/mol. Further, in data set [2], the Tm was 58.1 °C.
As for GGGTTCGGAAACGGACCC ((((.((....)).)))), the folding enthalpy in data set [1] was -46.2 kcal/mol. For the same sequence, the Tm in data set [2] came out at 59.6 °C.
Consider GGGTTGGAAACAACCC ((((((....)))))), for which, in data set [1], the folding enthalpy was -38.2 kcal/mol. For the same sequence, in data set [2], the Tm stood at 64.7 °C.
With GGGTTGGGAAACCAACCC (((((((....))))))), the folding enthalpy in data set [1] is -32.3 kcal/mol. For the same sequence, the Tm in data set [2] is 69.3 °C.
As to GGGTTGGGAAACTAGCCC (((.(.(....).).))), the folding enthalpy in data set [1] is -21.4 kcal/mol. Moreover, in data set [2], the Tm was determined as 42 °C.
Turning to GGGTTGGGAAACTGACCC ((((..(....)..)))), the folding enthalpy in data set [1] was -26.5 kcal/mol. Moreover, in data set [2], the Tm came to 45.1 °C.

For the origin of these results see the array DNA melting data of Ke et al. (doi:10.1101/2024.01.08.574731).
